Laboratory results from ChEMBL document CHEMBL4028894, “Identification of a New Pyrazolo[1,5-a]quinazoline Ligand Highly Affine to γ-Aminobutyric Type A (GABAA) Receptor Subtype with Anxiolytic-Like and Antihyperalgesic Activity” (J Med Chem, 2017).

How the values were obtained:
Bos taurus = species: Bos taurus; test: Displacement of [3H]Ro15-1788 from GABAA receptor in bovine cerebral cortex membranes at 10 uM after 90 mins by liquid scintillation counting method relative to control; assay type: cell membranes; conditions: Membrane
Method in brief: (§1)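 Bovine cerebral cortex membranes in 50 mM tris-citrate pH 7.4, with displacement of specific [3H]flumazenil binding. Single-point screen at 10 μM gives % inhibition. Where inhibition exceeds 80%, at least six concentrations tested and Ki derived by iterative curve fitting and the Cheng-Prusoff equation. Five experiments, each in triplicate; mean ± SEM.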

[1] = Displacement of [3H]Ro15-1788 from GABAA receptor in bovine cerebral cortex membranes after 90 mins by liquid scintillation counting method; assay type: cell membranes, Bos taurus, Membrane; method in brief: as §1
Mus musculus [2] = test: Antihyperalgesic activity in streptozotocin-induced Swiss albino mouse hyperalgesia model assessed as licking latency time at 30 mg/kg, po after 60 mins by hot plate test (reference value: 9.6 +/- 0.9 secs); assay type: functional
Mus musculus [3] = test: Anxiolytic-like activity in Swiss albino mouse assessed as persistent time in light box at 30 mg/kg, po administered 30 mins prior to testing in presence of GABAA receptor antagonist flumazenil by light dark box test (131.9 +/- 6.5 secs); assay type: functional
Mus musculus [4] = test: Anticonvulsant activity in Swiss albino mouse assessed as protection against subcutaneous pentylenetetrazole-induced seizures at 30 mg/kg, po administered 30 mins followed by pentylenetetrazole challenge measured over 30 mins relative to control; assay type: functional
Method in brief: (§2)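 Male Swiss albino mice, 6 per group. Compound given p.o. in 1% carboxymethylcellulose. Pentylenetetrazole 90 mg/kg in saline given s.c. 30 min later. Occurrence of clonic generalized convulsions noted over 30 min. Result expressed as % protection, with the vehicle group taken as 0%.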

Mus musculus [5] = test: Anxiolytic-like activity in Swiss albino mouse assessed as persistent time in light box at 10 mg/kg, po administered 30 mins prior to testing by light dark box test (131.9 +/- 6.5 secs); assay type: functional
Rattus norvegicus [6] = test: Effect on pain threshold in contralateral paw in Sprague-Dawley rat peripheral mononeuropathy model at 30 mg/kg, po; assay type: ADME, organism-based; conditions: in vivo
Mus musculus [7] = test: Effect on licking latency time in Swiss albino mouse at 30 mg/kg, po after 30 mins by hot plate test (reference value: 18.8 +/- 1.2 secs); assay type: ADME, organism-based; conditions: in vivo, 0.5 h
Mus musculus [8] = test: Effect on motor coordination in Swiss albino mouse at 30 mg/kg, po measured over 30 secs at 15 to 60 mins post drug administration by rota rod test; assay type: ADME, organism-based; conditions: in vivo
Method in brief: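 Male Swiss albino mice, 8 per group. Oral dose in 1% carboxymethylcellulose. Rota rod turning at 16 r.p.m. Falls from the rod counted over 30 s, measured before dosing and every 15 min up to 60 min after.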

Mus musculus [9] = test: Amnesic effect in Swiss albino mouse assessed as retention session latency time at 30 mg/kg, po administered 30 mins prior to testing by passive-avoidance test (reference value: 98.4 +/- 8.8 secs); assay type: ADME, organism-based; conditions: in vivo
Mus musculus [10] = test: Anticonvulsant activity in Swiss albino mouse assessed as protection against subcutaneous pentylenetetrazole-induced seizures at 10 mg/kg, po administered 30 mins followed by pentylenetetrazole challenge measured over 30 mins relative to control; assay type: functional
Method in brief: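 Male Swiss albino mice (23-30 g), 6 per group. Test drug suspended in 1% carboxymethylcellulose, given orally 30 min before PTZ 90 mg/kg s.c. (saline). Clonic generalized convulsions recorded over 30 min. Result expressed as % protection versus vehicle-treated animals (0% protection).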

Mus musculus [11] = test: Anxiolytic-like activity in Swiss albino mouse assessed as persistent time in light box at 30 mg/kg, po administered 30 mins prior to testing by light dark box test (131.9 +/- 6.5 secs); assay type: functional
Mus musculus [12] = test: Anticonvulsant activity in Swiss albino mouse assessed as protection against subcutaneous pentylenetetrazole-induced seizures at 100 mg/kg, po administered 30 mins followed by pentylenetetrazole challenge measured over 30 mins relative to control; assay type: functional; method in brief: as §2
Mus musculus [13] = test: (§3) Reversal of scopolamine-induced amnesic effect in Swiss albino mouse assessed as training session latency time at 10 mg/kg, po administered 30 mins followed by establishment of training session and immediate addition of scopolamine post session by passive-avoidance test (reference value: 15.9 +/- 3 secs); assay type: functional
Method in brief: (§4)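 Male Swiss albino mice, 8 per group, step-through passive avoidance. Compound given p.o. in 1% carboxymethylcellulose 30 min before training. Scopolamine 1.5 mg/kg in saline given i.p. immediately after training. Punishment on entering the dark compartment is a fall into 10 °C water. Latencies measured at training and at retention 24 h later (max 120 s).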

Mus musculus [14] = test: Anxiolytic-like activity in Swiss albino mouse assessed as persistent time in light box at 1 mg/kg, po administered 30 mins prior to testing by light dark box test (131.9 +/- 6.5 secs); assay type: functional
Mus musculus [15] = test: Amnesic effect in Swiss albino mouse assessed as training session latency time at 30 mg/kg, po administered 30 mins prior to testing by passive-avoidance test (reference value: 14.1 +/- 3.4 secs); assay type: ADME, organism-based; conditions: in vivo
Mus musculus [16] = test: as §3, with “30” for “10”; assay type: functional; method in brief: as §4
Rattus norvegicus [17] = test: Antihyperalgesic activity in Sprague-Dawley rat peripheral mononeuropathy model assessed as ipsilateral paw pressure at 10 mg/kg, po after 45 mins by analgesimeter (36.9 +/- 3.8 g); assay type: functional
NSC = test: Cytotoxicity against human H9-derived neural stem cells assessed as effect on cell viability at 1 to 1000 nM after 72 hrs by MTS assay; assay type: cell-based; conditions: 1 µM
Method in brief: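 Neural stem cells derived from H9 were grown on polyornithine/laminin and differentiated for 7 days in serum-free Neurobasal with 2% B-27, 2 mM L-glutamine and 5 μM retinoic acid. Cells then exposed 72 h to 1 nM-1 μM compound. MTS absorbance read at 490, background subtracted, expressed as % of untreated cells. Three independent experiments, each in triplicate.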

Mus musculus [18] = test: Effect on licking latency time in Swiss albino mouse at 30 mg/kg, po after 45 mins by hot plate test (reference value: 18 +/- 0.9 secs); assay type: ADME, organism-based; conditions: in vivo, 0.75 h
Mus musculus [19] = test: Antihyperalgesic activity in streptozotocin-induced Swiss albino mouse hyperalgesia model assessed as licking latency time at 30 mg/kg, po after 15 mins by hot plate test (reference value: 9.4 +/- 1.1 secs); assay type: functional
Rattus norvegicus [20] = test: Antihyperalgesic activity in Sprague-Dawley rat peripheral mononeuropathy model assessed as ipsilateral paw pressure at 10 mg/kg, po after 15 mins by analgesimeter (33.7 +/- 3.2 g); assay type: functional
Mus musculus [21] = test: as §3, with “as retention” for “as training”, “at 30” for “at 10”, “value: 46.3” for “value: 15.9”, “+/- 7.5” for “+/- 3”; assay type: functional; method in brief: as §4
Mus musculus [22] = test: Antihyperalgesic activity in streptozotocin-induced Swiss albino mouse hyperalgesia model assessed as licking latency time at 30 mg/kg, po after 45 mins by hot plate test (reference value: 10.9 +/- 0.8 secs); assay type: functional
Mus musculus [23] = test: Effect on explorative activity in Swiss albino mouse at 30 mg/kg, po measured over 5 mins by […] test; assay type: ADME, organism-based; conditions: in vivo
Method in brief: (§5)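 Male Swiss albino mice, 8 per group, hole-board: a 40 cm square with 16 holes. Compound given 30 min before the test. Each mouse explores freely for 5 min. Photobeam counts across quadrants give locomotor activity; photocells in the holes give the number of hole inspections.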

Rattus norvegicus [24] = test: Antihyperalgesic activity in Sprague-Dawley rat peripheral mononeuropathy model assessed as ipsilateral paw pressure at 10 mg/kg, po after 30 mins by analgesimeter (41.7 +/- 3.6 g); assay type: functional
Mus musculus [25] = test: Effect on spontaneous motility in Swiss albino mouse at 30 mg/kg, po measured over 5 mins by […] test; assay type: ADME, organism-based; conditions: in vivo; method in brief: as §5
Mus musculus [26] = test: Effect on licking latency time in Swiss albino mouse at 30 mg/kg, po after 15 mins by hot plate test (reference value: 18.3 +/- 1.1 secs); assay type: ADME, organism-based; conditions: in vivo, 0.25 h
Rattus norvegicus [27] = test: Antihyperalgesic activity in Sprague-Dawley rat peripheral mononeuropathy model assessed as ipsilateral paw pressure at 30 mg/kg, po after 15 mins by analgesimeter (33.7 +/- 3.2 g); assay type: functional
Rattus norvegicus [28] = test: Antihyperalgesic activity in Sprague-Dawley rat peripheral mononeuropathy model assessed as ipsilateral paw pressure at 30 mg/kg, po after 30 mins by analgesimeter (41.7 +/- 3.6 g); assay type: functional
Rattus norvegicus [29] = test: Antihyperalgesic activity in Sprague-Dawley rat peripheral mononeuropathy model assessed as ipsilateral paw pressure at 30 mg/kg, po after 45 mins by analgesimeter (36.9 +/- 3.8 g); assay type: functional
Mus musculus [30] = test: as §3, with “as retention” for “as training”, “value: 46.3” for “value: 15.9”, “+/- 7.5” for “+/- 3”; assay type: functional; method in brief: as §4
Mus musculus [31] = test: Antihyperalgesic activity in streptozotocin-induced Swiss albino mouse hyperalgesia model assessed as licking latency time at 30 mg/kg, po after 30 mins by hot plate test (reference value: 10.2 +/- 0.8 secs); assay type: functional
Mus musculus [32] = test: Effect on licking latency time in Swiss albino mouse at 30 mg/kg, po after 60 mins by hot plate test (reference value: 17.9 +/- 1.1 secs); assay type: ADME, organism-based; conditions: in vivo, 1 h
Mus musculus [33] = test: Anxiolytic-like activity in Swiss albino mouse assessed as persistent time in light box at 100 mg/kg, ip administered 40 mins prior to testing by light dark box test (131.9 +/- 6.5 secs); assay type: functional

In the case of COc1ccc2cnc3c(C(=O)OC(C)C)cnn3c2c1, the inhibition (Bos taurus) is reported as > 80% and the Ki [1] is reported as 0.0974 µM.

For COc1ccc2cnc3c(C(=O)OCc4cccs4)cnn3c2c1, the inhibition (Bos taurus) was > 80% and the Ki [1] was 0.0167 µM.

For O=C(OCc1cccs1)c1cnn2c1ncc1ccccc12, the inhibition (Bos taurus) was > 80% and the Ki [1] was 0.0132 µM.

In the case of COc1ccc2cnc3c(C(=O)OCc4ccco4)cnn3c2c1, the inhibition (Bos taurus) is reported as > 80% and the Ki [1] is reported as 0.0152 µM.

Molecule N#Cc1cnn2c1ncc1ccccc12 has an inhibition (Bos taurus) of 27%.

With COc1ccc2cnc3c(C(=O)OCc4ccccc4OC)cnn3c2c1 the Time (Mus musculus [2]) was 11.2 s, the Time (Mus musculus [3]) was 136.4 s and the Activity (Mus musculus [4]) was 10%. For the same molecule, the inhibition (Bos taurus) was > 80%, the Time (Mus musculus [5]) was 169.6 s and the Activity (Rattus norvegicus [6]) was “Non-Toxic”. The Time (Mus musculus [7]) was 17.2 s, the Activity (Mus musculus [8]) was “Non-Toxic” and the Time (Mus musculus [9]) was 105.6 s. For the same molecule, the Activity (Mus musculus [10]) was 0%, the Time (Mus musculus [11]) was 165.7 s and the Activity (Mus musculus [12]) was 10%. The Time (Mus musculus [13]) was 17.5 s, the Time (Mus musculus [14]) was 133.1 s and the Time (Mus musculus [15]) was 16.5 s. For the same molecule, the Time (Mus musculus [16]) was 17.52 s, the Activity (Rattus norvegicus [17]) was 36.9 g and the Activity (NSC) was “Non-Toxic”. For the same molecule, the Ki [1] was 0.00027 µM, the Time (Mus musculus [18]) was 18.4 s and the Time (Mus musculus [19]) was 16.6 s. It also gave an Activity (Rattus norvegicus [20]) of 39.8 g, a Time (Mus musculus [21]) of 60.4 s and a Time (Mus musculus [22]) of 13.1 s. The Activity (Mus musculus [23]) was “Non-Toxic”, the Activity (Rattus norvegicus [24]) was 41.7 g and the Activity (Mus musculus [25]) was “Non-Toxic”. For the same molecule, the Time (Mus musculus [26]) was 17.3 s, the Activity (Rattus norvegicus [27]) was 52.4 g and the Activity (Rattus norvegicus [28]) was 41.7 g. The Activity (Rattus norvegicus [29]) was 35.9 g, the Time (Mus musculus [30]) was 53.1 s and the Time (Mus musculus [31]) was 15.5 s. For the same molecule, the Time (Mus musculus [32]) was 17.5 s.

For CCOC(=O)c1cnn2c1[nH]c(=O)c1ccc(OC)cc12, the inhibition (Bos taurus) was 2%.

In the case of COc1ccc2cnc3c(C(=O)OCc4ccccc4)cnn3c2c1, the inhibition (Bos taurus) is reported as > 80% and the Ki [1] is reported as 0.019 µM.

For CN1C(=O)CN=C(c2ccccc2)c2cc(Cl)ccc21 [DIAZEPAM], the Time (Mus musculus [5]) was 165.6 s, the Activity (Mus musculus [10]) was 100% and the Ki [1] was 0.0123 µM.

For CCOC(=O)c1cnn2c1ncc1ccc(OC)cc12, the inhibition (Bos taurus) was > 80% and the Ki [1] was 0.102 µM.

With CCOC(=O)c1cnn2c1NCc1ccc(OC)cc1-2 the inhibition (Bos taurus) was > 80% and the Ki [1] was 0.376 µM.

Molecule COCCOc1ccc2cnc3c(C#N)cnn3c2c1 has an inhibition (Bos taurus) of 53%.

For COc1ccccc1COC(=O)c1cnn2c1ncc1ccccc12, the inhibition (Bos taurus) was > 80% and the Ki [1] was 0.00316 µM.

In the case of O=C(OCc1ccccc1)c1cnn2c1ncc1ccccc12, the inhibition (Bos taurus) is reported as > 80% and the Ki [1] is reported as 0.0259 µM.

With CCOC(=O)c1cnn2c1ncc1ccccc12 the inhibition (Bos taurus) was > 80% and the Ki [1] was 0.529 to 0.835 µM.

Molecule CCOC(=O)c1ncn2c1CN(C)C(=O)c1cc(F)ccc1-2 [FLUMAZENIL] has a Time (Mus musculus [33]) of 127.5 s.

For COc1ccc2c(c1)-n1ncc(C(=O)OCc3ccccc3)c1NC2, the inhibition (Bos taurus) was > 80% and the Ki [1] was 0.034 µM.

For COc1ccc2cnc3c(C#N)cnn3c2c1, the inhibition (Bos taurus) was > 80% and the Ki [1] was 0.378 µM.

In the case of COc1ccc2c(c1)-n1ncc(C(=O)OCc3ccccc3OC)c1NC2, the inhibition (Bos taurus) is reported as > 80% and the Ki [1] is reported as 0.016 µM.
